Data on 16 molecules can be found in ChEMBL document CHEMBL2046324, “Synthesis and biological evaluation of 1-arylsulfonyl-5-(N-hydroxyacrylamide)indoles as potent histone deacetylase inhibitors with antitumor activity in vivo” (J Med Chem, 2012).

The nature of test [1]: cells. Particulars: Homo sapiens, Hep3B, 48 h. The test is classed as functional, Hep 3B2.
For test [2], the target named is Histone deacetylase. Description: Inhibition of HDAC in human HeLa cell nuclear extract after 30 mins by fluorescence microplate reader. The test is classed as protein assay.
Test [3] concerns A549. Description: Growth inhibition of human A549 cells after 48 hrs by SRB assay. The test is classed as functional. An outline of the steps:
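A549 cells were grown in RPMI 1640 with 10% FBS and 2 mM glutamine at 37 °C in 5% CO₂, then seeded in medium with 5% FBS. A 24 h TCA-fixed plate gave T₀. Cells were exposed to compound or DMSO for 48 h, fixed with 10% TCA and stained with 0.4% SRB; bound dye was solubilized in 10 mM Tris and read at 515 nm. GI₅₀ was the concentration halving net protein increase. At least three independent experiments.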
(Sulforhodamine B stains cellular protein and so reports cell mass.)

Test [4] deals with PC-3. Description: cells. Particulars: Homo sapiens, PC-3, 48 h. The test is classed as functional.
In test [5] the test system is MDA-MB-231. Kind of test: cells. Particulars: Homo sapiens, MDA-MB-231, 48 h. The test is classed as functional.
Test [6] deals with T1, Protein deacetylase HDAC6 (Homo sapiens, UniProt Q9UBN7).
T1 sequence (Q9UBN7 whole entry): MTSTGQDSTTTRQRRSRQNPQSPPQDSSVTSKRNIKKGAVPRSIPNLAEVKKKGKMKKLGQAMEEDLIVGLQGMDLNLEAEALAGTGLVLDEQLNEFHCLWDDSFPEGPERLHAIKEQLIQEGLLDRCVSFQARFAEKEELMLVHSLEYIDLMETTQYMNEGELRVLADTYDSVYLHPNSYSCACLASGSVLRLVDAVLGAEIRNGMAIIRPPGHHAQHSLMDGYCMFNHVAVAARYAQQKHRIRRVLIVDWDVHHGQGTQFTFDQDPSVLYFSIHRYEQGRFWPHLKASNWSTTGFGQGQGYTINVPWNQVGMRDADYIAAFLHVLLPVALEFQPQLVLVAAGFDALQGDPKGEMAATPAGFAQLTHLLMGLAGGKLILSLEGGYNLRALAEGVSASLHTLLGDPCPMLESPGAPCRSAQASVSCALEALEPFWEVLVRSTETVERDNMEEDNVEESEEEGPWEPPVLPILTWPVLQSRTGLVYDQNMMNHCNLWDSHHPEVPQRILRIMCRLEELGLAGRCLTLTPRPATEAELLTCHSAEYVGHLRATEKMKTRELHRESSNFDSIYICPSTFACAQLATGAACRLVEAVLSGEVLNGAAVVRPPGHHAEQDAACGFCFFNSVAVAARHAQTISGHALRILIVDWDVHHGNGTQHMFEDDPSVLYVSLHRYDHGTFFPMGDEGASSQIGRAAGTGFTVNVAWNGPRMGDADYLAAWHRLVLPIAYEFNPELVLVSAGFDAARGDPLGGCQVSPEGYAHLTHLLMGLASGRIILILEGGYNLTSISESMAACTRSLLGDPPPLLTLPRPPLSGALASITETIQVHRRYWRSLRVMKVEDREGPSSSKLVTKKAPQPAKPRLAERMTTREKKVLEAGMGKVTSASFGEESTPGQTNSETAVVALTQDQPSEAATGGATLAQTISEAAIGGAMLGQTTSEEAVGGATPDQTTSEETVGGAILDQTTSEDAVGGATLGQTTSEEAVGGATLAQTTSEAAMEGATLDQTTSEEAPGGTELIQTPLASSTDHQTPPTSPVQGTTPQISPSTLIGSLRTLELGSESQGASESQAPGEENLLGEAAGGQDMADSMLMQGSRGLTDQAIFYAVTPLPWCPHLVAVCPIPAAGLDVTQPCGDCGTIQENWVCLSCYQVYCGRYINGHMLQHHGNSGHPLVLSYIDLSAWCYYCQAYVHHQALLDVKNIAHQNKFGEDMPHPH
Description: Inhibition of human recombinant HDAC6 after 30 mins by fluorometric assay.

For test [7], the target named is Histone deacetylase 2 (Homo sapiens, UniProt Q92769). Description: Inhibition of human recombinant HDAC2 after 30 mins by fluorometric assay.
Test [8] deals with Histone deacetylase 1 (Homo sapiens, UniProt Q13547). Description: Inhibition of human recombinant HDAC1 after 30 mins by fluorometric assay.
For test [9], the species on record is Homo sapiens. Description: Selectivity ratio of IC50 for human HDAC1 to IC50 for human HDAC6.

By GI50 is commonly meant the concentration giving 50% growth inhibition. Read a high GI50 as less potent growth inhibition. In general, IC50 refers to the point on the concentration scale where inhibition reaches its midpoint.

Sequence of Histone deacetylase 1 (Q13547 whole entry): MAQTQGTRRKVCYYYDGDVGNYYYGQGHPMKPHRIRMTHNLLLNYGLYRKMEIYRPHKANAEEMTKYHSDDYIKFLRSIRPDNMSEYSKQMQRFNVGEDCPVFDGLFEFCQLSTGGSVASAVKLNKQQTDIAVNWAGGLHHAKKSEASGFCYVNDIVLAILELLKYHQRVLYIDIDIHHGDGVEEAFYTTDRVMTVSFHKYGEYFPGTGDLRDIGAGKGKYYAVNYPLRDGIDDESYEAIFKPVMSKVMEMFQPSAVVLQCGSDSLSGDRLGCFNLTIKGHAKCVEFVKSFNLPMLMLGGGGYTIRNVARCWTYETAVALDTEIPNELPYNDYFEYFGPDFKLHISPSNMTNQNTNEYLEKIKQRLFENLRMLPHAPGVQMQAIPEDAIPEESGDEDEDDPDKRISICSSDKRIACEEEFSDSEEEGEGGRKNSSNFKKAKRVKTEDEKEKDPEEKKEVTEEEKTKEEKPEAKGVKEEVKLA
Sequence of Histone deacetylase 2 (Q92769 whole entry): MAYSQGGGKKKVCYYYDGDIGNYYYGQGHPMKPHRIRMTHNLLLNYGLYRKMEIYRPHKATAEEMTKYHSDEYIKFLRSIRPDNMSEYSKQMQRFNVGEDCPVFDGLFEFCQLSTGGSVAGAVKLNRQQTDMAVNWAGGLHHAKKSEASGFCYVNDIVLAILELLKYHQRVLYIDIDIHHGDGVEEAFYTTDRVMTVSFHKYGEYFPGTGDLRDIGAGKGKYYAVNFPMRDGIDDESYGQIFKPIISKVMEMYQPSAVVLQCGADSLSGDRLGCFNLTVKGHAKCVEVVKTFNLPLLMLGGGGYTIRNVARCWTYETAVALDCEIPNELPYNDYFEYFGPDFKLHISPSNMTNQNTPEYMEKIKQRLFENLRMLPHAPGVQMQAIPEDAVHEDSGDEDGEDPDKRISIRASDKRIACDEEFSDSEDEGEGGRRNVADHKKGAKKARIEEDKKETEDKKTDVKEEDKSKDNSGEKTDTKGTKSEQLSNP

As for `O=C(CCc1ccc2c(ccn2S(=O)(=O)c2ccccc2)c1)NO`, the GI50 in test [1] amounted to 2560 nM; in test [3] (Homo sapiens, A549, 48 h), 4.04 µM; in test [4], 2070 nM; in test [5] it was 2210 nM. The molecule also displayed an IC50 in [2] of 407.5 nM.

For `O=C(/C=C/c1ccc2c(ccn2-c2ccccc2)c1)NO`, the GI50 in [1] amounted to 1320 nM; in test [3] (Homo sapiens, A549, 48 h) it was 2.85 µM; in test [4], 1540 nM; in test [5], 1730 nM. The IC50 in [2] came to 186.5 nM.

Turning to `O=C(/C=C/c1ccc2[nH]cc(S(=O)(=O)c3ccccc3)c2c1)NO`, the concentration for 50% growth inhibition (GI50) in test [1] stood at 1270 nM; in test [3] (Homo sapiens, A549, 48 h), 3.33 µM; in [4], 1260 nM; in test [5], 1250 nM. The molecule also gave a half-maximal inhibitory concentration (IC50) in [2] of 275.2 nM.

As for `O=C(/C=C/c1cccc2ccn(S(=O)(=O)c3ccccc3)c12)NO`, the GI50 in test [1] was 3820 nM; in test [3] (Homo sapiens, A549, 48 h) it was 5.5 µM; in test [4] it was 4750 nM; in test [5], 7710 nM. In test [2], this molecule gave an IC50 above 1000 nM.

With `O=C(CCCCCCC(=O)Nc1ccccc1)NO` [VORINOSTAT], the GI50 in test [3] was determined as 1.85 µM.

Consider `O=C(/C=C/c1ccc2[nH]ccc2c1)NO`, for which the concentration for 50% growth inhibition (GI50) in test [1] was 3650 nM; in [3] (Homo sapiens, A549, 48 h), 9.07 µM; in test [4] it was 4800 nM; in test [5], 4370 nM. The molecule also gave an IC50 in test [2] above 1000 nM.

In the case of `COc1ccc(S(=O)(=O)n2ccc3cc(/C=C/C(=O)NO)ccc32)cc1OC`, the GI50 in [1] was determined as 360 nM; in test [3] (Homo sapiens, A549, 48 h), 0.56 µM; in test [4], 930 nM; in [5] it was 370 nM. Also, the IC50 came to 9.7 nM in test [2], 45.4 nM in [6], 2.3 nM in test [7] and 18.1 nM in [8].

Consider `O=C(/C=C/c1ccc2c(ccn2S(=O)(=O)c2ccc([N+](=O)[O-])cc2)c1)NO`, for which the GI50 in [1] is 560 nM; in test [3] (Homo sapiens, A549, 48 h), 1.21 µM; in test [4] it was 850 nM; in [5] it was 750 nM. For the same molecule, the IC50 in test [2] was determined as 12.6 nM; in test [6] it was 18.3 nM; in [7] it was 189 nM; in test [8] it was 69.9 nM.

For `O=C(NO)c1ccc2c(ccn2S(=O)(=O)c2ccccc2)c1`, the GI50 is above 10000 nM in [1]; above 10 µM in test [3] (Homo sapiens, A549, 48 h); 7260 nM in test [4]; 5680 nM in test [5]. The IC50 in [2] is listed as above 1000 nM.

As to `O=C(/C=C/c1ccc2c(ccn2Cc2ccccc2)c1)NO`, the concentration for 50% growth inhibition (GI50) in [1] came out at 860 nM; in test [3] (Homo sapiens, A549, 48 h), 2.37 µM; in test [4], 1230 nM; in test [5] it was 1180 nM. Also, the half-maximal inhibitory concentration (IC50) in test [2] is 32.1 nM; in [6], 40.4 nM; in [7], 381 nM; in test [8], 71.2 nM.

For `O=C(/C=C/c1cn(S(=O)(=O)c2ccccc2)c2ccccc12)NO`, the GI50 in test [1] was 8870 nM; in [3] (Homo sapiens, A549, 48 h), 7.06 µM; in test [4], 5770 nM; in test [5], 8140 nM. This molecule showed an IC50 in test [2] above 1000 nM.

For the molecule `COc1ccc(S(=O)(=O)n2ccc3cc(/C=C/C(=O)NO)ccc32)cc1`, the GI50 in test [1] amounted to 550 nM; in test [3] (Homo sapiens, A549, 48 h), 1.18 µM; in [4] it was 800 nM; in test [5], 750 nM. Further, the IC50 in test [2] was determined as 6.8 nM; in test [6], 3.3 nM; in test [7], 362 nM; in test [8], 125 nM. Besides, the Ratio IC50 in test [9] is 40.

For the molecule `O=C(/C=C/c1ccc2ccn(S(=O)(=O)c3ccccc3)c2c1)NO`, the GI50 in [1] was 2120 nM; in [3] (Homo sapiens, A549, 48 h) it was 5.3 µM; in [4], 2400 nM; in test [5] it was 2410 nM. This molecule also gave an IC50 in test [2] of 254 nM.

In the case of `O=C(/C=C/c1cccc2c1ccn2S(=O)(=O)c1ccccc1)NO`, the GI50 in test [1] worked out at 4320 nM; in [3] (Homo sapiens, A549, 48 h), 6.7 µM; in test [4], 3670 nM; in test [5], 4160 nM. The molecule further yielded an IC50 in [2] of 170.9 nM.

Regarding `O=C(/C=C/c1ccc2c(ccn2C(=O)c2ccccc2)c1)NO`, the GI50 in test [1] was 2400 nM; in test [3] (Homo sapiens, A549, 48 h), 5.8 µM; in test [4], 2320 nM; in test [5], 3180 nM. This molecule also came in with a half-inhibitory concentration (IC50) in test [2] of 757.6 nM.

As for `O=C(/C=C/c1ccc2c(ccn2S(=O)(=O)c2ccc(F)cc2)c1)NO`, the GI50 in test [1] is 640 nM; in test [3] (Homo sapiens, A549, 48 h), 0.75 µM; in [4], 390 nM; in test [5] it was 660 nM. Besides, the IC50 was 16.8 nM in test [2], 59.2 nM in [6], 199 nM in test [7] and 33.2 nM in [8].
